For data set [1], the system named is HepG2. The experiment in a line: Cytotoxicity against human HepG2 cells after 1 to 4 hrs by MTS assay. The format is cell-based. An outline of the steps:
(§1)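 HepG2 and THP-1 cells grown in RPMI 1640 with 10% FBS at 37 °C, 5% CO₂, and passaged twice weekly. Compounds applied as continuous exposure. Viability read by MTS reagent, 1–4 h incubation, absorbance at 490 nm; IC₅₀ derived.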

For data set [2], the system named is Plasmodium falciparum. Put plainly: Antimalarial activity against chloroquine/pyrimethamine-resistant Plasmodium falciparum W2 after 48 hrs by [3H]hypoxanthine incorporation assay. The format is functional, organism-based. An outline of the steps: (§2)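 [3H]hypoxanthine incorporation assay (Desjardins method, Milhous modification) with 48 h drug exposure. Compounds and controls were 2-fold diluted across 11 concentrations. IC50 was fitted by nonlinear logistic dose-response. Values are averaged where multiple results were generated, with relative errors usually <30%.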

For data set [3], the system named is Plasmodium falciparum. The experiment in a line: Antimalarial activity against chloroquine-sensitive Plasmodium falciparum D6 after 48 hrs by [3H]hypoxanthine incorporation assay. The format is functional, organism-based. An outline of the steps:
as §2

Data set [4] deals with Plasmodium falciparum. Put plainly: Antimalarial activity against multidrug-resistant Plasmodium falciparum TM91C235 after 48 hrs by [3H]hypoxanthine incorporation assay. The format is functional, organism-based. In a few lines: as §2
Data set [5] is described as follows: Half life in human liver microsomes at 1 uM by LCMS analysis. The format is ADME, Microsome. In a few lines:
(§3)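 Compound at 1 μM final with 0.5 mg/mL pooled human or mouse liver microsomes, 1.3 mM NADP, 3.3 mM MgCl₂, 0.1 M PBS pH 7.4. Reaction started with 1 U/mL G6PD, shaken at 37 °C. Aliquots quenched with cold acetonitrile at 0, 10, 20, 30 and 60 min and quantified by LCMS. t₁/₂ taken from log plot of total ion chromatogram area remaining.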

The test system of data set [6] is THP-1. The experiment in a line: Cytotoxicity against human THP1 cells after 1 to 4 hrs by MTS assay. The format is cell-based. In a few lines:
as §1

The nature of data set [7]: Half life in mouse liver microsomes at 1 uM by LCMS analysis. The data set is classed as ADME, Microsome. An outline of the steps: as §3

On to `CC[C@H]1OC(=O)[C@H](C)[C@@H](O[C@H]2C[C@@](C)(OC)[C@@H](O)[C@H](C)O2)[C@H](C)[C@@H](O[C@@H]2O[C@H](C)C[C@H](N(C)C)[C@H]2O)[C@](C)(O)C[C@@H](C)CN(CCNC(=O)Nc2ccc3ccccc3c2)[C@H](C)[C@@H](O)[C@]1(C)O`, for which the IC50 was 9000 nM in data set [1]; 30 nM in data set [2]; 71 nM in data set [3]; 24 nM in data set [4]; 5000 nM in data set [6]. Further, the half-life at 1 µM in data set [5] and in data set [7] was above 2 h each time.
On to `CC[C@H]1OC(=O)[C@H](C)[C@@H](O)[C@H](C)[C@@H](O[C@@H]2O[C@H](C)C[C@H](N(C)C)[C@H]2O)[C@](C)(O)C[C@@H](C)CN(CCNC(=S)NCCCc2ccccc2)[C@H](C)[C@@H](O)[C@]1(C)O`, for which the IC50 in data set [1] was found to be 14000 nM; in data set [2], 178 nM; in data set [3], 654 nM; in data set [4], 226 nM; in data set [6], 7000 nM. For the same compound, the half-life at 1 µM in data set [5] and in data set [7] was above 2 h in each case.
For `CC[C@H]1OC(=O)[C@H](C)[C@@H](O[C@H]2C[C@@](C)(OC)[C@@H](O)[C@H](C)O2)[C@H](C)[C@@H](O[C@@H]2O[C@H](C)C[C@H](N(C)C)[C@H]2O)[C@](C)(O)C[C@@H](C)CN(CCNC(=O)Nc2cccc3ccccc23)[C@H](C)[C@@H](O)[C@]1(C)O`, the IC50 was 35000 nM in data set [1]; 79 nM in data set [2]; 142 nM in data set [3]; 42 nM in data set [4]; 14000 nM in data set [6]. Further, the half-life at 1 µM in data set [5] and in data set [7] was above 2 h in each case.
Regarding `CC[C@H]1OC(=O)[C@H](C)[C@@H](O)[C@H](C)[C@@H](O[C@@H]2O[C@H](C)C[C@H](N(C)C)[C@H]2O)[C@](C)(O)C[C@@H](C)CN(CCNC(=O)Nc2ccc3ccccc3c2)[C@H](C)[C@@H](O)[C@]1(C)O`, the IC50 in data set [1] was 16000 nM; in data set [2], 99 nM; in data set [3], 318 nM; in data set [4] it was 106 nM; in data set [6], 8000 nM. Moreover, the half-life at 1 µM in data set [5] and in data set [7] was above 2 h throughout.
Turning to `CC[C@H]1OC(=O)[C@H](C)[C@@H](O[C@H]2C[C@@](C)(OC)[C@@H](O)[C@H](C)O2)[C@H](C)[C@@H](O[C@@H]2O[C@H](C)C[C@H](N(C)C)[C@H]2O)[C@](C)(O)C[C@@H](C)CN(CCCNC(=O)NC(C)C)[C@H](C)[C@@H](O)[C@]1(C)O`, the IC50 in data set [2] is above 5700 nM; in data set [3], above 1420 nM; in data set [4], above 5700 nM. Also, the half-life at 1 µM in data set [5] and in data set [7] was above 2 h throughout.
On to `CC[C@H]1OC(=O)[C@H](C)[C@@H](O[C@H]2C[C@@](C)(OC)[C@@H](O)[C@H](C)O2)[C@H](C)[C@@H](O[C@@H]2O[C@H](C)C[C@H](N(C)C)[C@H]2O)[C@](C)(O)C[C@@H](C)CN(CCNC(=O)Nc2ccccc2)[C@H](C)[C@@H](O)[C@]1(C)O`, for which the IC50 in data set [1] came out at 48000 nM; in data set [2] it was 67 nM; in data set [3] it was 223 nM; in data set [4], 103 nM; in data set [6] it was 27000 nM. The half-life at 1 µM in data set [5] and in data set [7] was above 2 h in each case.
As to `CC[C@H]1OC(=O)[C@H](C)[C@@H](O[C@H]2C[C@@](C)(OC)[C@@H](O)[C@H](C)O2)[C@H](C)[C@@H](O[C@@H]2O[C@H](C)C[C@H](N(C)C)[C@H]2O)[C@](C)(O)C[C@@H](C)CN(CCNC(=O)NCc2ccccc2)[C@H](C)[C@@H](O)[C@]1(C)O`, the IC50 in data set [1] is above 50000 nM; in data set [2], 287 nM; in data set [3], 320 nM; in data set [4], 170 nM; in data set [6] it was 35000 nM. Also, the half-life at 1 µM in data set [5] and in data set [7] was above 2 h throughout.
As to `CC[C@H]1OC(=O)[C@H](C)[C@@H](O[C@H]2C[C@@](C)(OC)[C@@H](O)[C@H](C)O2)[C@H](C)[C@@H](O[C@@H]2O[C@H](C)C[C@H](N(C)C)[C@H]2O)[C@](C)(O)C[C@@H](C)CN(CCNC(=S)Nc2cccc3ccccc23)[C@H](C)[C@@H](O)[C@]1(C)O`, the IC50 turned out to be 20000 nM in data set [1]; 99 nM in data set [2]; 225 nM in data set [3]; 130 nM in data set [4]; 9000 nM in data set [6]. In addition, the half-life at 1 µM in data set [5] and in data set [7] was above 2 h each time.
As for `CCOC(=O)CCN(CCN1C[C@H](C)C[C@@](C)(O)[C@H](O[C@@H]2O[C@H](C)C[C@H](N(C)C)[C@H]2O)[C@@H](C)[C@H](O[C@H]2C[C@@](C)(OC)[C@@H](O)[C@H](C)O2)[C@@H](C)C(=O)O[C@H](CC)[C@@](C)(O)[C@H](O)[C@H]1C)C(=O)Nc1ccc2ccccc2c1`, the IC50 was determined as 23000 nM in data set [1]; 207 nM in data set [2]; 773 nM in data set [3]; 2150 nM in data set [4]; 20000 nM in data set [6]. Further, the half-life at 1 µM in data set [5] and in data set [7] was above 2 h each time.
In the case of `CC[C@H]1OC(=O)[C@H](C)[C@@H](O)[C@H](C)[C@@H](O[C@@H]2O[C@H](C)C[C@H](N(C)C)[C@H]2O)[C@](C)(O)C[C@@H](C)CN(CCCNC(=S)NCc2ccccc2)[C@H](C)[C@@H](O)[C@]1(C)O`, the IC50 in data set [1] is above 50000 nM; in data set [2], 3630 nM; in data set [3] it was 2040 nM; in data set [4], 1540 nM; in data set [6], above 50000 nM. The half-life at 1 µM in data set [5] and in data set [7] was above 2 h in each case.
With `CC[C@H]1OC(=O)[C@H](C)[C@@H](O[C@H]2C[C@@](C)(OC)[C@@H](O)[C@H](C)O2)[C@H](C)[C@@H](O[C@@H]2O[C@H](C)C[C@H](N(C)C)[C@H]2O)[C@](C)(O)C[C@@H](C)CN(CCN(CCC(N)=O)C(=O)Nc2ccc3ccccc3c2)[C@H](C)[C@@H](O)[C@]1(C)O`, the IC50 in data set [1] worked out at 13000 nM; in data set [2] it was 62 nM; in data set [3], 190 nM; in data set [4], 39 nM; in data set [6], 7000 nM. The half-life at 1 µM in data set [5] and in data set [7] was above 2 h throughout.
On to `CC[C@H]1OC(=O)[C@H](C)[C@@H](O[C@H]2C[C@@](C)(OC)[C@@H](O)[C@H](C)O2)[C@H](C)[C@@H](O[C@@H]2O[C@H](C)C[C@H](N(C)C)[C@H]2O)[C@](C)(O)C[C@@H](C)CN(CCNC(=S)NCc2ccccc2)[C@H](C)[C@@H](O)[C@]1(C)O`, for which the IC50 in data set [1] was found to be 14000 nM; in data set [2] it was 72 nM; in data set [3], 109 nM; in data set [4], 106 nM; in data set [6] it was 9000 nM. In addition, the half-life at 1 µM in data set [5] and in data set [7] was above 2 h in each case.
Turning to `CCNC(=O)NCCN1C[C@H](C)C[C@@](C)(O)[C@H](O[C@@H]2O[C@H](C)C[C@H](N(C)C)[C@H]2O)[C@@H](C)[C@H](O[C@H]2C[C@@](C)(OC)[C@@H](O)[C@H](C)O2)[C@@H](C)C(=O)O[C@H](CC)[C@@](C)(O)[C@H](O)[C@H]1C`, the IC50 in data set [2] is 4930 nM; in data set [3], 3620 nM; in data set [4], 978 nM. For the same compound, the half-life at 1 µM in data set [5] and in data set [7] was above 2 h in each case.
As to `CC[C@H]1OC(=O)[C@H](C)[C@@H](O[C@H]2C[C@@](C)(OC)[C@@H](O)[C@H](C)O2)[C@H](C)[C@@H](O[C@@H]2O[C@H](C)C[C@H](N(C)C)[C@H]2O)[C@](C)(O)C[C@@H](C)CN(CCCN(CCC#N)C(=O)NC(C)C)[C@H](C)[C@@H](O)[C@]1(C)O`, the IC50 is above 13400 nM in data set [2], above 13400 nM in data set [3] and 1270 nM in data set [4]. In addition, the half-life at 1 µM in data set [5] and in data set [7] was above 2 h in each case.
As for `CC[C@H]1OC(=O)[C@H](C)[C@@H](O[C@H]2C[C@@](C)(OC)[C@@H](O)[C@H](C)O2)[C@H](C)[C@@H](O[C@@H]2O[C@H](C)C[C@H](N(C)C)[C@H]2O)[C@](C)(O)C[C@@H](C)CN(CCCN(CCC#N)C(=O)Nc2cccc3ccccc23)[C@H](C)[C@@H](O)[C@]1(C)O`, the IC50 was 1380 nM in data set [2], 523 nM in data set [3] and 255 nM in data set [4]. In addition, the half-life at 1 µM in data set [5] and in data set [7] was above 2 h in each case.
As for `CC[C@H]1OC(=O)[C@H](C)[C@@H](O[C@H]2C[C@@](C)(OC)[C@@H](O)[C@H](C)O2)[C@H](C)[C@@H](O[C@@H]2O[C@H](C)C[C@H](N(C)C)[C@H]2O)[C@](C)(O)C[C@@H](C)CN(CCNC(=O)NC(C)C)[C@H](C)[C@@H](O)[C@]1(C)O`, the IC50 in data set [2] amounted to 2060 nM; in data set [3], 1400 nM; in data set [4], 717 nM. For the same compound, the half-life at 1 µM in data set [5] and in data set [7] was above 2 h in each case.
In the case of `CC[C@H]1OC(=O)[C@H](C)[C@@H](O[C@H]2C[C@@](C)(OC)[C@@H](O)[C@H](C)O2)[C@H](C)[C@@H](O[C@@H]2O[C@H](C)C[C@H](N(C)C)[C@H]2O)[C@](C)(O)C[C@@H](C)CN(CCCN(CCC#N)C(=O)Nc2ccc3ccccc3c2)[C@H](C)[C@@H](O)[C@]1(C)O`, the IC50 in data set [2] amounted to 178 nM; in data set [3], 118 nM; in data set [4], 116 nM. In addition, the half-life at 1 µM in data set [5] and in data set [7] was above 2 h throughout.

Source of the values: ChEMBL document CHEMBL1772969, “Synthesis, structure-activity relationship, and antimalarial activity of ureas and thioureas of 15-membered azalides” (J Med Chem, 2011).
